Experimental data published in ChEMBL document CHEMBL1765042, “Utilization of nitrophenylphosphates and oxime-based ligation for the development of nanomolar affinity inhibitors of the Yersinia pestis outer protein H (YopH) phosphatase” (J Med Chem, 2011).
Active and inactive are the calls of the source. The rule behind the calls is not given here.

Columns and labels:
[1] = biological target: Secreted effector protein (Yersinia pestis, UniProt O68720); test: Inhibition of Yersinia pestis outer protein H expressed in Escherichia coli after 15 to 20 mins
Summary of the method: (§1)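 YopH PTPase domain (residues 164–468) expressed in E. coli. Buffer: 25 mM HEPES pH 7.0–7.6, 50 mM NaCl, 2.5 mM EDTA, 5 mM DTT plus 1 mM fresh DTT, with BSA, no detergent. Inhibitor DMSO dilutions ran 400 to 0.032 μM. Substrate was pNPP (10 mM stock), incubated 25 °C for 15–20 min. pNPP hydrolysis was measured colorimetrically and IC50 came from a Boltzmann sigmoidal fit.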

[2] = Inhibition of Variola major virus phosphatase VH1
Summary of the method: (§2)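 Recombinant phosphatases: Variola major VH1, human DUSP-14, and catalytic domains of DUSP-22, PTP1B and LAR. Each was assayed by the same spectrophotometric pNPP hydrolysis method as YopH (HEPES pH 7.0–7.6, NaCl, EDTA, DTT, BSA buffer; 25 °C, 15–20 min). IC50 came from a Boltzmann sigmoidal fit.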

[3] = biological target: Secreted effector protein (Yersinia pestis) (UniProt O68720); test: Inhibition of Yersinia pestis outer protein H expressed in Escherichia coli after 15 to 20 mins in presence of 0.01% TX-100
Summary of the method: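 YopH PTPase domain (residues 164–468, E. coli-expressed) run in a parallel independent pNPP hydrolysis assay with 0.01% Triton X-100 added. Buffer: 25 mM HEPES pH 7.0–7.6, 50 mM NaCl, 2.5 mM EDTA, DTT, BSA. Inhibitor DMSO dilutions ran 400 to 0.032 μM, incubated 25 °C for 15–20 min. IC50 came from a Boltzmann sigmoidal fit.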

[4] = biological target: Secreted effector protein (Yersinia pestis) (UniProt O68720); test: Inhibition of Yersinia pestis outer protein H expressed in Escherichia coli after 15 to 20 mins in absence of 0.01% TX-100; summary of the method: as §1
[5] = biological target: Tyrosine-protein phosphatase non-receptor type 1 (Homo sapiens, UniProt P18031); test: Inhibition of human PTP1B; summary of the method: as §2
[6] = biological target: Receptor-type tyrosine-protein phosphatase F (Homo sapiens, UniProt P10586); test: Inhibition of human leukocyte antigen related phosphatase; summary of the method: as §2
[7] = biological target: Dual specificity protein phosphatase 14 (Homo sapiens, UniProt O95147); test: Inhibition of human DUSP14; summary of the method: as §2
[8] = biological target: Dual specificity protein phosphatase 22 (Homo sapiens, UniProt Q9NRW4); test: Inhibition of human DUSP22; summary of the method: as §2
[9] = system: J774; test: Cytotoxicity against mouse J774 cells assessed as cell viability by measuring ATP level at < 100 uM after 40 hrs; assay type: cell-based; conditions: j774, 40 h
Summary of the method: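 J774 mouse macrophages, 5 × 10^5 cells/well, in Eagle's MEM with 4 mM L-glutamine, 4500 mg/L glucose and 7.5% FBS, at 37 °C, 5% CO2. Compound was diluted from a 10 mM DMSO stock to final 0.1–100 μM (1% DMSO in all wells) and cells were cultured 40 h. Viability was read as cellular ATP content.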

[10] = system: Yersinia pestis; test: Antimicrobial activity against pgm, pla deficient Yersinia pestis CO92 infected in human peripheral blood monocytes assessed as inhibition of intracellular bacterial growth at 10 uM after 16 hrs; assay type: functional, organism-based
[11] = substrate: C/C=N/OCc1cc(OP(=O)(O)O)ccc1[N+](=O)[O-]; conditions: Yersinia pestis
[12] = substrate: CC(C)(C)c1cc(OP(=O)(O)O)ccc1[N+](=O)[O-]; conditions: Yersinia pestis
[13] = substrate: CC(C)(C)c1ccc(OP(=O)(O)O)c([N+](=O)[O-])c1; conditions: Yersinia pestis
[14] = substrate: Cc1cc([N+](=O)[O-])ccc1OP(=O)(O)O; conditions: Yersinia pestis
[15] = substrate: Cc1cccc([N+](=O)[O-])c1OP(=O)(O)O; conditions: Yersinia pestis
[16] = substrate: NOCc1cc(OP(=O)(O)O)ccc1[N+](=O)[O-]; conditions: Yersinia pestis
[17] = substrate: NOCc1ccc(OP(=O)(O)O)c([N+](=O)[O-])c1; conditions: Yersinia pestis
[18] = substrate: O=[N+]([O-])c1cc(-c2ccccc2)ccc1OP(=O)(O)O; conditions: Yersinia pestis
[19] = substrate: O=[N+]([O-])c1ccc(OP(=O)(O)O)c(C2CCCCC2)c1; conditions: Yersinia pestis
[20] = substrate: O=[N+]([O-])c1ccc(OP(=O)(O)O)cc1; conditions: Yersinia pestis
[21] = substrate: O=[N+]([O-])c1ccc(OP(=O)(O)O)cc1-c1ccccc1; conditions: Yersinia pestis
[22] = substrate: O=[N+]([O-])c1cccc(C2CCCCC2)c1OP(=O)(O)O; conditions: Yersinia pestis

Chain of Receptor-type tyrosine-protein phosphatase F (P10586 whole entry): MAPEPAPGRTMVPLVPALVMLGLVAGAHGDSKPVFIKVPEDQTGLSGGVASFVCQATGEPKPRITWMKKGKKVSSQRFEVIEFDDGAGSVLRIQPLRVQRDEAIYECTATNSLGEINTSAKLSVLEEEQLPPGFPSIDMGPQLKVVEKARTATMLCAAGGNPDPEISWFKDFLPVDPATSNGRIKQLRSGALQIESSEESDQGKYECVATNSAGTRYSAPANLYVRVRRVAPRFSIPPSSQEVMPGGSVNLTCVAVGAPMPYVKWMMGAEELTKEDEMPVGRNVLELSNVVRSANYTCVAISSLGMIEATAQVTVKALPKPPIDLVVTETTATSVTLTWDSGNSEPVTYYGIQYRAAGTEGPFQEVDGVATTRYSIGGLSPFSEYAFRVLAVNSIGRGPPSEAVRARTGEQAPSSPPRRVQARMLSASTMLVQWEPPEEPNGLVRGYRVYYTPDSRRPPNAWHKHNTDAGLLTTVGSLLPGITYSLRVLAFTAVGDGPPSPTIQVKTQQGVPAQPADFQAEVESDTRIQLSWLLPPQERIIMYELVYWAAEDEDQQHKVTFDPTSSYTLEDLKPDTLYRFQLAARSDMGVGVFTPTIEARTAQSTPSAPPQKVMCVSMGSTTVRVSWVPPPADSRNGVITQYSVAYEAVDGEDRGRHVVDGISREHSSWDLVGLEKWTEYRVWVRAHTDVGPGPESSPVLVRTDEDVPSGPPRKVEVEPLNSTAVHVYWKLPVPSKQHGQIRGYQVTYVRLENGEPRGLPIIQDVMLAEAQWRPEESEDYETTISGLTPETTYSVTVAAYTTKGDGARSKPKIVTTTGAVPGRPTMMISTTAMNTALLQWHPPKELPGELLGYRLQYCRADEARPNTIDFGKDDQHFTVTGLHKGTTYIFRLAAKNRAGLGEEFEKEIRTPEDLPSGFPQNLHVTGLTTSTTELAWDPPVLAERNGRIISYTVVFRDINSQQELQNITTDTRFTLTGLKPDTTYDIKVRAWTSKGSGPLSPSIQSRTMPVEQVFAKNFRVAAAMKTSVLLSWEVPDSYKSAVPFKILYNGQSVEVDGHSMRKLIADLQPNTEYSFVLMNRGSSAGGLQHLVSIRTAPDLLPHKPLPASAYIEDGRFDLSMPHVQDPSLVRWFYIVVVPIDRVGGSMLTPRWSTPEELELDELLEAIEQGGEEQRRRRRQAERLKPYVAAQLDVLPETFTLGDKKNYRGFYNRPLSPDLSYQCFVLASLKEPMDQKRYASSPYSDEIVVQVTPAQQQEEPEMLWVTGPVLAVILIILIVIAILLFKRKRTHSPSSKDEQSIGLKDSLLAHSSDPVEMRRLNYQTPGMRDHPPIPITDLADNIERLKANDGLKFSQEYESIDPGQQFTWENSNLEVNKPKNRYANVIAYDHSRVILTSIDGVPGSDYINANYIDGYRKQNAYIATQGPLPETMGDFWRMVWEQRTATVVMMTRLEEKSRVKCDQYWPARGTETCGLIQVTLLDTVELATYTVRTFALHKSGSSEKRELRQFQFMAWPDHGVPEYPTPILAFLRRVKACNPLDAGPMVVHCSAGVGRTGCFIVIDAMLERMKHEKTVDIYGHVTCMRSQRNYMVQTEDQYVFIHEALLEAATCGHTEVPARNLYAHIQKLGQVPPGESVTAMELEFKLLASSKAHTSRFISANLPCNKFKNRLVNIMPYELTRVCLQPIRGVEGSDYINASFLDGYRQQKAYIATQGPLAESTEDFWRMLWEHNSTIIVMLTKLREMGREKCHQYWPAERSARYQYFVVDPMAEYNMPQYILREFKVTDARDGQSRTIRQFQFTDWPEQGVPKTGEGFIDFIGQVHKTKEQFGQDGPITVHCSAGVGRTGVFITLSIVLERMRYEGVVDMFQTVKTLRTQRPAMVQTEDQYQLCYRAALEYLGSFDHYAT
Chain of Tyrosine-protein phosphatase non-receptor type 1 (P18031 whole entry): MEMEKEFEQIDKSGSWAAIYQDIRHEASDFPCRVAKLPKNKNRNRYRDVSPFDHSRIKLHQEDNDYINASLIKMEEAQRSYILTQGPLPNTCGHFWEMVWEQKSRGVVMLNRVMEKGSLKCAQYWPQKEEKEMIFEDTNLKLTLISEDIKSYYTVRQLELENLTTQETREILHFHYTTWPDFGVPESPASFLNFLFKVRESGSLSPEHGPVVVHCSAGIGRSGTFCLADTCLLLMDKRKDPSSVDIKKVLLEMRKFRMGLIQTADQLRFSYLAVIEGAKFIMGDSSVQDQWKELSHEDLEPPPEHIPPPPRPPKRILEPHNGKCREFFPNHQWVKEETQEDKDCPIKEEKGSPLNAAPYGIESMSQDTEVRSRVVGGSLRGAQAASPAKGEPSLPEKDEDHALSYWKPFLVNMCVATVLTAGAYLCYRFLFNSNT
Chain of Dual specificity protein phosphatase 14 (O95147 whole entry): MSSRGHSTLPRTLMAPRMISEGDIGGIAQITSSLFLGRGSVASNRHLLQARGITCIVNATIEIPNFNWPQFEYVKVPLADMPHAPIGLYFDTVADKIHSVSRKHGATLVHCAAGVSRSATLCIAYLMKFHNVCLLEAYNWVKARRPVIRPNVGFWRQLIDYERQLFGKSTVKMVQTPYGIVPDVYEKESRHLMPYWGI
Chain of Dual specificity protein phosphatase 22 (Q9NRW4 whole entry): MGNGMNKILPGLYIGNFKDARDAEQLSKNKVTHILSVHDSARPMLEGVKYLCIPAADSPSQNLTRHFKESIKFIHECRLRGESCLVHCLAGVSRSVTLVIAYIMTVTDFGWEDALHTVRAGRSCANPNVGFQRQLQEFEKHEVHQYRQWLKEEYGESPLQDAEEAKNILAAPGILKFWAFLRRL

O=P(O)(O)C(F)(F)c1cccc(-c2ccc(CO/N=C/c3ccoc3)cc2)c1
IC50 [1]: 3690 nM

Cc1ccc(/C=N/OCc2ccc(-c3cccc(C(F)(F)P(=O)(O)O)c3)cc2)o1
IC50 [1]: 910 nM

O=P(O)(O)C(F)(F)c1cccc(-c2ccc(CO/N=C/c3ccc(CO)o3)cc2)c1
IC50 [1]: 730 nM

O=C(O)c1ccc(/C=N/OCc2ccc(-c3cccc(C(F)(F)P(=O)(O)O)c3)cc2)o1
IC50 [2]: > 400000 nM | IC50 [1]: 190 nM | inhibition [3]: Active | inhibition [4]: Active | IC50 [5]: 2230 nM | IC50 [6]: > 400000 nM | IC50 [7]: > 400000 nM | IC50 [8]: > 400000 nM | Activity [9]: Non-toxic | inhibition [10]: Active

GENTAMICIN
inhibition [10]: Active

O=P(O)(O)C(F)(F)c1cccc(-c2ccc(CO/N=C/c3ccco3)cc2)c1
IC50 [1]: 1200 nM

B1: Secreted effector protein (Yersinia pestis), O68720 (protein)
chain: MNLSLSDLHRQVSRLVQQESGDCTGKLRGNVAANKETTFQGLTIASGARESEKVFAQTVLSHVANVVLTQEDTAKLLQSTVKHNLNNYDLRSVGNGNSVLVSLRSDQMTLQDAKVLLEAALRQESGARGHVSSHSHSALHAPGTPVREGLRSHLDPRTPPLPPRERPHTSGHHGAGEARATAPSTVSPYGPEARAELSSRLTTLRNTLAPATNDPRYLQACGGEKLNRFRDIQCCRQTAVRADLNANYIQVGNTRTIACQYPLQSQLESHFRMLAENRTPVLAVLASSSEIANQRFGMPDYFRQSGTYGSITVESKMTQQVGLGDGIMADMYTLTIREAGQKTISVPVVHVGNWPDQTAVSSEVTKALASLVDQTAETKRNMYESKGSSAVGDDSKLRPVIHCRAGVGRTAQLIGAMCMNDSRNSQLSVEDMVSQMRVQRNGIMVQKDEQLDVLIKLAEGQGRPLLNS
Km [11]: 170 µM | Km [12]: 1140 µM | Km [13]: 470 µM | Km [14]: 650 µM | Km [15]: Not Active | Km [16]: 410 µM | Km [17]: 1130 µM | Km [18]: 150 µM | Km [19]: 260 µM | Km [20]: 600 µM | Km [21]: 80 µM | Km [22]: Not Active
